Results: ChEMBL document CHEMBL4354866, “TREK Channel Family Activator with a Well-Defined Structure-Activation Relationship for Pain and Neurogenic Inflammation” (J Med Chem, 2020)
Calls of active or inactive are those of the source.

Assays:
[1] = biological target: T1, Potassium channel subfamily K member 2 (Homo sapiens) (UniProt O95069); experiment: Activation of recombinant human TREK1 expressed in HEK293T cells assessed as increase in K+ current amplitude at 30 uM by whole cell voltage clamp electrophysiological analysis; assay type: cell-based
T1 sequence (whole entry): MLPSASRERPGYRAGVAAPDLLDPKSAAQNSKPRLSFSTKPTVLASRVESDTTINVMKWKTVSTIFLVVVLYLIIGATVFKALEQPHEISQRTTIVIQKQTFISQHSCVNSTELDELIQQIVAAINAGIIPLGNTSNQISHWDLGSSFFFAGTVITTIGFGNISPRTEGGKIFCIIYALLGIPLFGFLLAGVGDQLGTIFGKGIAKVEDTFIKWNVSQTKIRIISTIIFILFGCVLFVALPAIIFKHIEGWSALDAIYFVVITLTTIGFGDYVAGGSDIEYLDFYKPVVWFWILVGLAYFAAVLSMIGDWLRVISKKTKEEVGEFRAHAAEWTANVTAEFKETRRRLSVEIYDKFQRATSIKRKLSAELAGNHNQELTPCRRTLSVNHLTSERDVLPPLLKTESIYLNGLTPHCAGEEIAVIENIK

[2] = test system: Mus musculus; experiment: Analgesic activity in mouse assessed as increase in tail flick latency time at 5 mg/kg, ip at 52 degC by tail immersion test; assay type: functional, organism-based
Summary of the method: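 Male BALB/c or C57BL/6 mice, 6–8 weeks, acclimated in a holder 15 min/day for 3 days. Distal 3 cm of tail immersed at 5, 20, 40, 46 or 52 °C; flick latency recorded, cut-off 15 s. Compound i.p. in 5% DMSO/5% Tween 80/90% saline (1.25–10 mg/kg at 52 °C; 5 mg/kg across temperatures).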

[3] = test system: Mus musculus; experiment: Analgesic activity in cerulein-induced mouse model of acute pancreatitis assessed as reduction in myeloperoxidase activity at 10 mg/kg, ip administered at 2 hrs interval for 10 hrs starting from post-first cerulein challenge and measured 12 hrs post-first cerulein challenge; assay type: functional, organism-based
Summary of the method: (§1)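 Cerulein pancreatitis: 7 hourly i.p. injections of 50 µg/kg; 10 mg/kg compound i.p. at 2, 4, 6, 8 and 10 h. Mice killed at 12 h and pancreas harvested for MPO activity and H&E histology. Ten random fields per slide scored blind by two observers for edema, inflammatory infiltration and acinar necrosis; n = 6.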

[4] = test system: Mus musculus; experiment: (§2) Analgesic activity in cerulein-induced mouse model of acute pancreatitis assessed as reduction in pancreatic necrosis at 10 mg/kg, ip administered at 2 hrs interval for 10 hrs starting from post-first cerulein challenge and measured 12 hrs post-first cerulein challenge by H and E staining based histopathological analysis; assay type: functional, organism-based; summary of the method: as §1
[5] = test system: Mus musculus; experiment: as §2, with “inflammatory infiltration” for “necrosis”; assay type: functional, organism-based; summary of the method: as §1
[6] = test system: Mus musculus; experiment: as §2, with “edema” for “necrosis”; assay type: functional, organism-based; summary of the method: as §1
[7] = test system: Mus musculus; experiment: Analgesic activity in mouse model of spared nerve injury assessed as reduction in cold hyperalgesia at 30 mg/kg, ip measured at 7 days interval for up to 21 days post spared nerve injury by cold plantar test; assay type: functional, organism-based
Summary of the method: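 Male mice (BALB/c or C57BL/6, 6-8 weeks) after SNI; compound given i.p. in 5% DMSO, 5% Tween 80, 90% saline. Mice acclimated 3 days on a 6 mm glass plate. A syringe packed with powdered dry ice was applied under the centre of the left hindpaw. Paw withdrawal latency was timed by stopwatch with a 30 s cutoff. Groups compared by unpaired t test or Mann-Whitney.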

[8] = biological target: T1, Potassium channel subfamily K member 2 (Homo sapiens); experiment: Activation of recombinant human TREK1 expressed in HEK293T cells assessed as increase in K+ current amplitude at 1 mM by whole cell voltage clamp electrophysiological analysis; assay type: cell-based

**Q.** Which results are given for `Cc1ccc2nc(-c3ccc(NC(=O)C4CCCC4)cc3)sc2c1`?
**A.** Activity [1]: inactive; Activity [2]: inactive; Activity [3]: inactive; Activity [4]: inactive; Activity [5]: inactive; Activity [6]: inactive

**Q.** For `CC(C)C[C@H](CN)CC(=O)O`, which Activity [7] is on record?
**A.** Its Activity is “Active”.

**Q.** How did the Activity [1] turn out when `COC(=O)[C@H]1CC[C@@H](C(=O)Nc2ccc(-c3nc4ccc(C)cc4s3)cc2)C1` was run?
**A.** Its Activity is “inactive”.

**Q.** Which Activity [8] does the source give for `C[N+](C)(C)CCSS(C)(=O)=O` here?
**A.** The Activity was “inactive”.
